The list is not random: actives were taken first. Their share in the collection is about 3.1%.
miR122 inh: miR-122 Renilla sensor signal increase in Huh7, primary screen, miR-122 inhibitor project, cell-based, single point, plate reader | AID 602342, 2012 | 0.3% of 340,000 active | activation (reporter increase), % at 12.5 µM | Huh7 miR-122 Renilla luciferase sensor, 48 h; neutral wells = 0, positive control = 100;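 active means mean replicate activation score at least 90 and every replicate individually at or above 90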;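 further: higher luciferase means less miR-122 activity so hits act as miR-122 inhibitors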
Ecoli rRNA inh: reduced GFP signal of wild-type E. coli, primary screen, bacterial rRNA inhibitor project, GFP/RFP fluorescence, OD600, single point. E. coli WT GFP vs humanized-ribosome RFP mutants, 24 h; hits give low values; DMSO median 0, no signal -100. GFP signal change (wild-type ribosome), % (no concentration beside the values). 1.6% of 350,000 active. AID 720706, 2013;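 active means significant combined selectivity score with lowered wild-type GFP, culture density cut under 30%, mutant RFP and density less affected; inactive means any of these conditions unmet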
Cneo AK release: Cryptococcus neoformans cell lysis inducers, primary screen, AK release luminescence, single concentration; C. neoformans lysis, adenylate kinase release luminescence, 4 h; normalised: neutral wells 0, clomiphene wells 100; lysis activity, % at 15 µM; 0.2% of 360,000 active; AID 651654, 2012;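 active means mean lysis activity across replicates of at least 80%, whatever share of replicates individually reach that level; inactive means mean lysis activity below 80%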
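Schedule: static 4 h at 37 °C with compound, 1 h detection; system: C. neoformans cells; benchmarks: Clomiphene as positive control; buffer or medium: fresh YPD medium; measure: luminescence rise reflecting yeast cell lysis; measured by: luminescent adenylate kinase detection reagent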
Env fusion inh: inhibitors of HIV-1 Env-driven cell-cell fusion, primary screen, HeLa-JRFL effector, CEM21 target cells, luciferase; 1.1% of 360,000 active; inhibition, % at 12.3 µM;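 active means mean replicate inhibition score of at least 50 and every replicate individually at or above 50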;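 further: 0% = plate neutral controls and 100% = maraviroc near 300 nM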
INS-1E GSIS act: GLuc luminescence reporter in INS-1E cells, primary screen for activators of glucose-dependent secretion of insulin | activation, % at 16.6 µM | INS-1E GLuc reporter insulin secretion, 2-3 h | 0.61% of 370,000 active;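 active means lowest replicate activation of at least 40%, so every replicate reaches that level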;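 further: 0% = median of neutral control wells and 100% = median of IBMX positive control wells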
F508del corr: F508del CFTR correction, initial screen, CFBE line, single point; CFBE cells, YFP halide quenching; stimulated with forskolin plus potentiator P3; % fluorescence drop versus neutral controls; activity (quench increase), % at 7.58 µM; 0.36% of 350,000 active; AID 720511, 2013;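 active means mean added fluorescence quench of at least 8% versus neutral control, with both replicates also reaching 8%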;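 further: cells transiently co-express mutant CFTR-F508del with the halide-sensitive YFP; corrector assay measuring rescue of mutant channel to the surface after 24 h compound exposure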
* hit, by the source's call; nt = not tested or not shown; [ ] = remark or other dose.

SMILES | miR122 inh | Ecoli rRNA inh | Cneo AK release | Env fusion inh | INS-1E GSIS act | F508del corr
CS(=O)(=O)N(Cc1ccc(Cl)cc1)c1ccc(C(=O)Nc2cccnc2)cc1 | -1.4 | nt | 0.2 | 60.2* | nt | nt
COc1ccc(C2=Nn3c(nnc3-c3ccncc3)SC2)cc1OC | -4.9 | nt | 1.7 | 42.9 | 84.5* | nt
C/C(=N/NC(=O)C(O)(c1ccccc1)c1ccccc1)c1ccc([N+](=O)[O-])o1 | nt | -34.6* | nt | 8.9 | 6.0 | -1.0
CCCNC(=O)C[C@H]1CC[C@@H]2[C@H](COC[C@@H](O)CN2C(=O)c2cccnc2)O1 | -5.4[16.7 µM] | 3.2 | -1.0 | -7.0[16.7 µM] | 10.6 | 1.2
CCOC(=O)NC(=S)Nc1ccc(C(C)(C)C)cc1 | -5.9 | -12.9 | 172.8* | 0.4 | -4.6 | -3.7
O=C(COc1ccccc1)N(Cc1cccc(F)c1)C1CCS(=O)(=O)C1 (centres undefined) | 4.4 | 7.7 | -2.3 | 1.4 | 51.4* | -2.2
COCCCNc1ccc([N+](=O)[O-])cc1C(=O)Nc1cccc(C)n1 | nt | -5.9 | nt | -15.3 | 45.5* | 0.7
O=C(CCN1CCN(c2ccccc2)CC1)Nc1ccccc1F | -3.5 | nt | nt | -7.7 | -21.9 | nt
C[C@H](CO)N1C[C@H](C)[C@H](CN(C)CC2CCCCC2)Oc2c(NS(C)(=O)=O)cccc2C1=O | -2.5[16.7 µM] | 7.1 | 90.9* | -27.4[16.7 µM] | -2.3 | -1.6
O=C(C[C@H]1CC[C@H]2[C@@H](COC[C@H](O)CN2C(=O)c2ccccc2F)O1)N1CCN(c2ccccc2)CC1 | -4.3[16.7 µM] | 1.1 | 6.8 | nt | 18.1 | 5.8
CN1c2ccc(Br)cc2[C@H]2[C@H](CCN2C(=O)Nc2cc(F)ccc2F)[C@H]1CO | 6.3[16.7 µM] | -16.9 | -0.4 | nt | -11.2 | -0.7
Cc1ccc(S(=O)(=O)Nc2ccc3c(c2)C(=O)N([C@@H](C)CO)C[C@H](C)[C@@H](CN(C)Cc2ccc(C(F)(F)F)cc2)OCCCC[C@H](C)O3)cc1 | -9.4[16.7 µM] | -0.8 | 11.0 | 8.8[16.7 µM] | -1.9 | 3.0
CCCN1[C@@H]2Cn3c(ccc(-c4cccc(OC)c4)c3=O)[C@H]1[C@@H](C(=O)NCC)[C@@H]2CO | nt | -0.2 | 1.9 | nt | 3.5 | nt
O=C(COC(=O)[C@@H]1CC(O)CN1S(=O)(=O)c1ccccc1[N+](=O)[O-])c1ccccc1 (some centres undefined) | -6.3 | 7.8 | -0.2 | -2.5 | -7.4 | 0.7
Cn1cc(CN2CCN(c3ccc(Cl)cn3)CC2)c(-c2ccccc2F)n1 | 0.6 | -7.9 | -2.6 | 6.5 | -15.9 | 1.4
C=CCn1c(=NC(=O)c2cc(Cl)sc2Cl)sc2cc(S(N)(=O)=O)ccc21 | -0.7 | nt | -2.7 | -10.3 | 43.7* | nt
C[C@@H]1CN([C@H](C)CO)C(=O)c2cccc(NC(=O)c3cnccn3)c2O[C@H]1CN(C)Cc1ccc2c(c1)OCO2 | 9.3[16.7 µM] | -2.3 | -1.2 | 4.8[16.7 µM] | -5.3 | -0.7
Cc1ccc(N2C(=O)CC(c3ccsc3)C3=C2CC(C)(C)CC3=O)cc1 (centres undefined) | 50.0 | nt | -2.1 | 107.5* | nt | nt
COC(=O)[C@]12C[C@H](CC(=O)N3CCCC3)C(=O)N(CCC3=CCCCC3)C1=C[C@H](COCc1ccccc1)O[C@@H]2C | nt | -13.1 | nt | 5.7 | nt | -2.1
Cc1ccc2[nH]c(C(=O)N/N=C/c3ccccc3O)c(C)c2c1 | nt | 4.8 | 3.1 | 14.7 | 10.7 | 8.4*
COc1cccc(S(=O)(=O)N2CC3(CN(C(=O)Nc4cccc(F)c4)[C@@H](CO)c4[nH]c5cc(OC)ccc5c43)C2)c1 | nt | -3.5 | nt | 93.3*[16.7 µM] | 0.1 | 6.3
N#CC1=C(N)Oc2n[nH]c(-c3ccc(F)cc3)c2C1c1cccnc1 (centres undefined) | -2.8 | nt | -0.1 | nt | 56.2* | nt
C[C@H](CO)N1C[C@H](C)[C@@H](CN(C)Cc2ccc(C(=O)O)cc2)OCc2ccccc2-c2ccccc2C1=O | nt | 2.7 | nt | nt | 6.0 | nt
O=C1C=CC(=O)N1c1ccccc1N1C(=O)C=CC1=O | 30.9 | 36.1 | -0.5 | -64.7 | nt | -3.6
CCN(CC(=O)Nc1ccccc1-c1ccccc1)Cc1nc2ccccc2c(=O)[nH]1 | 23.6 | -24.9* | 3.2 | -38.3 | -1.3 | 5.1
SMILES | miR122 inh | Ecoli rRNA inh | Cneo AK release | Env fusion inh | INS-1E GSIS act | F508del corr
CC(=O)Cn1c(=O)oc2ccccc21 | -2.3 | 19.7 | 1.0 | 10.9 | 2.9 | -0.1
Clc1ccc2nc(N3CCCCC3)sc2c1 | nt | -9.6 | nt | nt | -6.6 | -2.9
CN(C)C(=O)c1cccc(-c2ccc3c(c2)[C@@H]2[C@@H](CCN2S(=O)(=O)c2ccccc2)[C@@H](CO)N3)c1 | -4.2[16.7 µM] | -16.8 | 1.2 | nt | -3.4 | -1.2
Cc1ccc(S(=O)(=O)Nc2cccc3c2O[C@@H](CN(C)C(=O)NC(C)C)[C@@H](C)CN([C@@H](C)CO)C3=O)cc1 | -6.5[16.7 µM] | 2.6 | -1.0 | nt | 5.9 | 1.6
Cc1cc2c(c(=O)o1)C(CCC1CCCCC1)C(C#N)=C(N)O2 (centres undefined) | -8.3 | -20.8* | -0.1 | 2.3 | -4.2 | -0.2
COc1ccccc1NC(=O)C(=O)NCC1COc2ccccc2O1 (centres undefined) | nt | -22.9* | 0.1 | nt | -9.0 | -1.0
CCOc1ccc(-n2c(-c3ccc(OC)cc3)c[n+]3c2CCCCC3)cc1 | nt | -47.2 | nt | 66.6* | -19.6 | 4.0
COc1ccccc1C(=O)NNC(=O)c1nn(Cc2ccccc2)c(=O)c2ccccc12 | nt | -23.9* | nt | -6.7 | -4.7 | 0.4
Cc1cc(NC(=S)Nc2cccnc2)ccc1Br | 4.4 | -45.7* | -1.1 | 7.4 | 7.1 | -1.7
CCOc1ccc(-c2nc(-c3cccs3)c(CC(=O)O)s2)cc1OC | 4.2 | -19.4* | -1.3 | -16.3 | 31.0 | 0.2
CCOc1cc(OCC)cc(C(=O)Nc2cccnc2)c1 | nt | -0.8 | 1.5 | nt | 40.9* | nt
CC(C)CC#Cc1cnc2c(c1)C(=O)N([C@@H](C)CO)C[C@@H](C)[C@H](CN(C)Cc1cncnc1)O2 | -1.6[16.7 µM] | 0.2 | 14.4 | -26.5[16.7 µM] | 2.5 | 0.2
O=C(Nc1csc([N+](=O)[O-])c1)Nc1c(Cl)cccc1Cl | -2.0 | -31.6* | -2.0 | 18.2 | -12.1 | -4.7
CN(C)CC/C=C1/c2ccccc2Sc2c(O)cc(Cl)cc21 | -3.0 | nt | 0.2 | nt | nt | nt
C[C@@H]1CCCCO[C@@H](CN(C)C(=O)Nc2ccc(F)cc2)[C@H](C)CN([C@@H](C)CO)C(=O)c2cc(NC(=O)c3ccncc3)ccc2O1 | 1.9[16.7 µM] | -1.4 | -0.6 | -7.8[16.7 µM] | 9.9 | 2.9
Cc1ccc(SCC(=O)Nc2ccccc2N2CCOCC2)cc1 | -6.7 | -27.7* | 0.9 | 15.2 | -15.8 | 0.9
Cc1noc(C)c1S(=O)(=O)Nc1ccc2c(c1)C(=O)N([C@H](C)CO)C[C@H](C)[C@@H](CN(C)S(=O)(=O)c1cccs1)OCCCC[C@H](C)O2 | 20.7[16.7 µM] | -5.6 | -0.1 | -42.7[16.7 µM] | -4.5 | 0.8

Bioassay records: PubChem, Broad Institute
